Data published in ChEMBL document CHEMBL4196066, “Design and synthesis of furyl/thineyl pyrroloquinolones based on natural alkaloid perlolyrine, lead to the discovery of potent and selective PDE5 inhibitors” (Eur J Med Chem, 2018).

Columns and labels:
[1] = species: Homo sapiens; experiment: Selectivity ratio of IC50 for N-terminal FLAG-tagged human PDE2A1 (2 to 941 residues) to IC50 for N-terminal GST-tagged full length recombinant human PDE5A1 catalytic domain
[2] = Volume of distribution at steady state in Wistar rat at 2 mg/kg, iv; assay type: ADME, organism-based; settings: in vivo, read-out: Vdss
[3] = (§1) AUC (0 to infinity) in Wistar rat at 15 mg/kg, po; assay type: ADME, organism-based; design: dose 15 mg/kg, route oral, time infinity; settings: Wistar, in vivo
How it was run: (§2)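 Male Wistar rats (228−249 g) fasted 12 h, dosed orally in 0.5% methylcellulose. Blood drawn at 0, 0.5, 1, 1.5, 2, 4, 6, 12 and 24 h; plasma separated by centrifugation at 4 °C, stored at −80 °C, drug measured by LC–MS/MS, and PK parameters computed from the concentration–time data.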

[4] = species: Homo sapiens; experiment: Selectivity ratio of IC50 for N-terminal GST-tagged full length recombinant human PDE6C to IC50 for N-terminal GST-tagged full length recombinant human PDE5A1 catalytic domain
[5] = Tmax in Wistar rat at 2 mg/kg, iv; assay type: ADME, organism-based; settings: in vivo
[6] = AUC (0 to 24 hrs) in Wistar rat at 2 mg/kg, iv; assay type: ADME, organism-based; design: time < 24 hr, dose 2 mg/kg, route intravenous; settings: in vivo
[7] = Clearance in Wistar rat at 15 mg/kg, po; assay type: ADME, organism-based; settings: in vivo
[8] = MRT in Wistar rat at 2 mg/kg, iv; assay type: ADME, organism-based; settings: in vivo
[9] = target: Dual specificity calcium/calmodulin-dependent 3',5'-cyclic nucleotide phosphodiesterase 1A (Homo sapiens) (UniProt P54750); experiment: Inhibition of N-terminal GST-tagged full length recombinant human PDE1A expressed in Baculovirus infected Sf9 insect cells at 6 uM using FAM-cAMP as substrate after 1 hr by fluorescence polarization assay relative to control
Dual specificity calcium/calmodulin-dependent 3',5'-cyclic nucleotide phosphodiesterase 1A (Homo sapiens), sequence (P54750 whole entry): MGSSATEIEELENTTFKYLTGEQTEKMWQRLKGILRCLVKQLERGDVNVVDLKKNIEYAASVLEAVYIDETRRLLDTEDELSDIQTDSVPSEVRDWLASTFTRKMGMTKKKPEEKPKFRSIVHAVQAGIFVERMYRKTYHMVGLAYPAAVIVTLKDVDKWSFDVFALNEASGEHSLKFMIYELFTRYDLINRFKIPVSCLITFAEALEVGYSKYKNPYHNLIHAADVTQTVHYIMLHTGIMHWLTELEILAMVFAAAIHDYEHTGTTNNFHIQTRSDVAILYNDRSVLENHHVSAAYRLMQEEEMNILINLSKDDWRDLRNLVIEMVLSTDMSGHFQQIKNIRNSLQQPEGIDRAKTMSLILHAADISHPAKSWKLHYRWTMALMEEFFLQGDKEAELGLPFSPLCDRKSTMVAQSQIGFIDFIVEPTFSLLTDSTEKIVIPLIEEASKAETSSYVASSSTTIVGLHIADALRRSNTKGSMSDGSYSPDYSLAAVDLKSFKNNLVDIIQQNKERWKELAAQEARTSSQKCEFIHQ

[10] = MRT in Wistar rat at 15 mg/kg, po; assay type: ADME, organism-based; settings: in vivo
[11] = target: Dual 3',5'-cyclic-AMP and -GMP phosphodiesterase 11A (Homo sapiens, UniProt Q9HCR9); experiment: Inhibition of N-terminal GST-tagged full length recombinant human PDE11A expressed in Baculovirus infected Sf9 insect cells using FAM-cAMP as substrate after 1 hr by fluorescence polarization assay
Dual 3',5'-cyclic-AMP and -GMP phosphodiesterase 11A, sequence (Q9HCR9 whole entry): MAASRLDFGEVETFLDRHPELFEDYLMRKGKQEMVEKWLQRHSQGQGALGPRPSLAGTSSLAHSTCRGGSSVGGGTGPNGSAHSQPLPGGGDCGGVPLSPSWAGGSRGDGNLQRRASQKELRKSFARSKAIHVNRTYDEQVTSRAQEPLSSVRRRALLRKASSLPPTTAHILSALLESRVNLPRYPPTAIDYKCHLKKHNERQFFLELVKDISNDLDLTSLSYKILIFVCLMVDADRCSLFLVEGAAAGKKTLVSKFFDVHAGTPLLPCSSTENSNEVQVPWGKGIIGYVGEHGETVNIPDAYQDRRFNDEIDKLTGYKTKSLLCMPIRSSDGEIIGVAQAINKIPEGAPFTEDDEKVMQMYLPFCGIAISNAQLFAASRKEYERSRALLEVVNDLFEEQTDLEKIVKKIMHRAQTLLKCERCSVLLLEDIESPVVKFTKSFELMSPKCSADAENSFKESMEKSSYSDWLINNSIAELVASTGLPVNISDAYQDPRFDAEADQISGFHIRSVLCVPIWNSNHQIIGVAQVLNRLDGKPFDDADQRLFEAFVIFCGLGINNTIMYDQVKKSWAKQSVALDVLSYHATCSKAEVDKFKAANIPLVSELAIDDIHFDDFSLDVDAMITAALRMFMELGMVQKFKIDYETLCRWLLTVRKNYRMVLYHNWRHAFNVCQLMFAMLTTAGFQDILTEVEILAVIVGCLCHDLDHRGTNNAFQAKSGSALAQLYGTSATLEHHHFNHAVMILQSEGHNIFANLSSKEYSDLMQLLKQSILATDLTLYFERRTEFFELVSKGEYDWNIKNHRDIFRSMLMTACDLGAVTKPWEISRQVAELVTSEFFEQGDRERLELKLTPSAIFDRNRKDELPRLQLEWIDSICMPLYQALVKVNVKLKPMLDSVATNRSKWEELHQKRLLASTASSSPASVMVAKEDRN

[12] = AUC (0 to 24 hrs) in Wistar rat at 15 mg/kg, po; assay type: ADME, organism-based; design: time < 24 hr, dose 15 mg/kg, route oral; settings: in vivo; how it was run: as §2
[13] = test system: Rattus norvegicus; experiment: Volume of distribution at steady state in Wistar rat at 15 mg/kg, po; assay type: ADME, organism-based; settings: in vivo
[14] = target: 3',5'-cyclic-AMP phosphodiesterase 4A (Homo sapiens) (UniProt P27815); experiment: Inhibition of N-terminal GST-tagged full length recombinant human PDE4A1A expressed in Baculovirus infected Sf9 insect cells at 1 uM using FAM-cAMP as substrate after 1 hr by fluorescence polarization assay relative to control
3',5'-cyclic-AMP phosphodiesterase 4A (Homo sapiens), sequence (P27815 whole entry, the tested form may be a part): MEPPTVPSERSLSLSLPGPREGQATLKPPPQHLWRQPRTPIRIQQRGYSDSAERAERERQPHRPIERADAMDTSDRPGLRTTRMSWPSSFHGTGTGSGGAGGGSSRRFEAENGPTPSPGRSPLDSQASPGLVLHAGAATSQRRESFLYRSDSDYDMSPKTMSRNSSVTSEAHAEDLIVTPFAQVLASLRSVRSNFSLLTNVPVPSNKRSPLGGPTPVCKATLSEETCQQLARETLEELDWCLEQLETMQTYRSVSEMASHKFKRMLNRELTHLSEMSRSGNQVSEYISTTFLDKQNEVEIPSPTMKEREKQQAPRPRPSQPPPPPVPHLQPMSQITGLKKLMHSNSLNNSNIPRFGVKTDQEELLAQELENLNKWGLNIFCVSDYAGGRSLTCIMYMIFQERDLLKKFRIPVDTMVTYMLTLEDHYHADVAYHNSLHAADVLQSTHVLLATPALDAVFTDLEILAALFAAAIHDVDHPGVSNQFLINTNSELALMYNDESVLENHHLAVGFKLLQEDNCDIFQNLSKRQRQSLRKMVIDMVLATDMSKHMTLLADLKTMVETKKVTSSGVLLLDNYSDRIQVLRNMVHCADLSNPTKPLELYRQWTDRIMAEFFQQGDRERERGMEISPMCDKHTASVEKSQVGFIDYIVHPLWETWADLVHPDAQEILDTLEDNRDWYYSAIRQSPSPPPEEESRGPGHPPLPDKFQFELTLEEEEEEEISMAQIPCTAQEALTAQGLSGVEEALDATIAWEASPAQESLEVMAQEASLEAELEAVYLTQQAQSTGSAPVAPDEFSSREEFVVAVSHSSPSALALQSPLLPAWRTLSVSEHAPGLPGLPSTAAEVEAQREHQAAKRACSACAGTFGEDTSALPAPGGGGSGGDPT

[15] = Tmax in Wistar rat at 15 mg/kg, po; assay type: ADME, organism-based; settings: in vivo
[16] = target: cGMP-inhibited 3',5'-cyclic phosphodiesterase 3B (Homo sapiens) (UniProt Q13370); experiment: Inhibition of N-terminal GST-tagged recombinant human PDE3B (592 end residues) expressed in Baculovirus infected Sf9 insect cells at 6 uM using FAM-cAMP as substrate after 1 hr by fluorescence polarization assay relative to control
cGMP-inhibited 3',5'-cyclic phosphodiesterase 3B (Homo sapiens), sequence (Q13370 whole entry, looked up, the tested form may be a part): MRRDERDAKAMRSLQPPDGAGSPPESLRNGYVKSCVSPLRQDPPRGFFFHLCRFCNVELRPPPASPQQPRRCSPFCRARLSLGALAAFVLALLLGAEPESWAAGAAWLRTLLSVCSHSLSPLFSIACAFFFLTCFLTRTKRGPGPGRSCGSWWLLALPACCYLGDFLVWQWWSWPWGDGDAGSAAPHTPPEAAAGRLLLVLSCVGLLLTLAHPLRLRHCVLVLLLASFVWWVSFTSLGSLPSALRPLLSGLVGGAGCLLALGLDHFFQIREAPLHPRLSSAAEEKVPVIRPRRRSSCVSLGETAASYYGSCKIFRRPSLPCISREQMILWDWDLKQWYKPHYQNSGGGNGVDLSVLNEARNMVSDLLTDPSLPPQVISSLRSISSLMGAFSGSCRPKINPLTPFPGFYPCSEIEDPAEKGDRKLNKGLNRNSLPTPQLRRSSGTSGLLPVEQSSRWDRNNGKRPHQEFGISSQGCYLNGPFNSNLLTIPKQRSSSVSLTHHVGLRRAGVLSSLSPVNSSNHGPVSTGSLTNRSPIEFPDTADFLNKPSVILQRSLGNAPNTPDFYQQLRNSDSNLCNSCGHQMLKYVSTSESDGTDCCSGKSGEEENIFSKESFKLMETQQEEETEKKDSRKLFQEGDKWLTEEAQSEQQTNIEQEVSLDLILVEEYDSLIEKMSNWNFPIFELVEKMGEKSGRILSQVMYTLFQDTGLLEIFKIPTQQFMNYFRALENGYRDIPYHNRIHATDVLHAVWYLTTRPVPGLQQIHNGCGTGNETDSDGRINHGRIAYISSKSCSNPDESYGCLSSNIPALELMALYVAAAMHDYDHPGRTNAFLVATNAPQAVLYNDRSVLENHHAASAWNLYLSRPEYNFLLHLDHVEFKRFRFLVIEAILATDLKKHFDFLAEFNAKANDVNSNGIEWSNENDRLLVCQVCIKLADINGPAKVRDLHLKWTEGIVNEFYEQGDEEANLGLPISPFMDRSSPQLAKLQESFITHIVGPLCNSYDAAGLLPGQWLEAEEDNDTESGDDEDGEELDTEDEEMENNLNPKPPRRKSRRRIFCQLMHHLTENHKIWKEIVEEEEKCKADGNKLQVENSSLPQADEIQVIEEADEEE

[17] = AUC (0 to infinity) in Wistar rat at 2 mg/kg, iv; assay type: ADME, organism-based; design: dose 2 mg/kg, route intravenous, time infinity; settings: in vivo
[18] = species: Homo sapiens; experiment: Selectivity ratio of IC50 for N-terminal GST-tagged full length recombinant human PDE4A1A to IC50 for N-terminal GST-tagged full length recombinant human PDE5A1 catalytic domain
[19] = target: Cone cGMP-specific 3',5'-cyclic phosphodiesterase subunit alpha' (Homo sapiens, UniProt P51160); experiment: Inhibition of N-terminal GST-tagged full length recombinant human PDE6C expressed in Baculovirus infected Sf9 insect cells using […] as substrate after 1 hr by fluorescence polarization assay
[20] = target: cGMP-dependent 3',5'-cyclic phosphodiesterase (Homo sapiens) (UniProt O00408); experiment: Inhibition of N-terminal FLAG-tagged human PDE2A1 (2 to 941 residues) expressed in Baculovirus infected Sf9 insect cells at 6 uM using FAM-cAMP as substrate after 1 hr by fluorescence polarization assay relative to control
cGMP-dependent 3',5'-cyclic phosphodiesterase (Homo sapiens), sequence (O00408 whole entry, the tested form may be a part): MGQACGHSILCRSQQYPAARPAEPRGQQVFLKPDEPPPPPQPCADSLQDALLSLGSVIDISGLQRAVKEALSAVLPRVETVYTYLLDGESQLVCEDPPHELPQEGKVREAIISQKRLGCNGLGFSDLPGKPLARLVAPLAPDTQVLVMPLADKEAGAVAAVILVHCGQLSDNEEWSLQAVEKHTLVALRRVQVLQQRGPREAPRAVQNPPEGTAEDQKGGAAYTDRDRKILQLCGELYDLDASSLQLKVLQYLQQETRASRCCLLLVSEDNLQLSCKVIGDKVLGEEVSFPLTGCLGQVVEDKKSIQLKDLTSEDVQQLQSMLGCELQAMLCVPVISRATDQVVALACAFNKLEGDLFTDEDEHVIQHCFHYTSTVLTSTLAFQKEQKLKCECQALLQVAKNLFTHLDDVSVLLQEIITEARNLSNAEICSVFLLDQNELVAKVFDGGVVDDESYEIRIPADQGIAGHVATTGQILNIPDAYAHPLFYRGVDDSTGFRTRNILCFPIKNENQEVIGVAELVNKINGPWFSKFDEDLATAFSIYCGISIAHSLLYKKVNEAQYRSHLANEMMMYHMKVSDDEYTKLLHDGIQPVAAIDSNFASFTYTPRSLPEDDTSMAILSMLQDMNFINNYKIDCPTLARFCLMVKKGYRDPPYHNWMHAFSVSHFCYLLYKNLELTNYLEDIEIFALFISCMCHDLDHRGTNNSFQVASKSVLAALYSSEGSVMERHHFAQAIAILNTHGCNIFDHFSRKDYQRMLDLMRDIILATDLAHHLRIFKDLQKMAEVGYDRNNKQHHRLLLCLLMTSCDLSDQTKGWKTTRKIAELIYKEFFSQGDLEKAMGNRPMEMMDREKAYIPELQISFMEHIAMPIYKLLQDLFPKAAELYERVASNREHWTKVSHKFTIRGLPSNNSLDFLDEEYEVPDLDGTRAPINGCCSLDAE

[21] = test system: Thoracic aorta; experiment: Vasorelaxant activity in norepinephrine-pretreated New Zealand rabbit thoracic aorta assessed as increase in aortic relaxation at 1 uM measured after 15 mins relative to control; assay type: functional, Oryctolagus cuniculus; design: scale not given: the % may be the effect or the level left
How it was run: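 Thoracic aortic rings from New Zealand white rabbits were held in Krebs buffer at 2 g resting tension (0%) and equilibrated 2 h. Rings were contracted to maximum with 1 µM norepinephrine (100%). Compounds were added cumulatively at 15 min intervals, with tension recorded 15 min after each dose. Relaxation % = (max − recorded)/(max − 2 g) × 100; n = 1–2 rings.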

[22] = species: Homo sapiens; experiment: Selectivity ratio of IC50 for N-terminal GST-tagged recombinant human PDE3B (592 end residues) to IC50 for N-terminal GST-tagged full length recombinant human PDE5A1 catalytic domain
[23] = test system: Oryctolagus cuniculus; experiment: Vasorelaxant activity in iv dosed New Zealand rabbit assessed as induction of ICP change in response to electrically pelvic nerve stimulation administered as bolus dose; assay type: functional
[24] = Half life in Wistar rat at 15 mg/kg, po; assay type: ADME, organism-based; settings: in vivo
[25] = Cmax in Wistar rat at 2 mg/kg, iv; assay type: ADME, organism-based; design: dose 2 mg/kg, route intravenous; settings: in vivo
[26] = Half life in Wistar rat at 2 mg/kg, iv; assay type: ADME, organism-based; settings: in vivo
[27] = Oral bioavailability in Wistar rat at 15 mg/kg; assay type: ADME, organism-based; settings: in vivo
[28] = species: Homo sapiens; experiment: Selectivity ratio of IC50 for N-terminal GST-tagged full length recombinant human PDE11A to IC50 for N-terminal GST-tagged full length recombinant human PDE5A1 catalytic domain
[29] = species: Homo sapiens; experiment: Selectivity ratio of IC50 for N-terminal GST-tagged full length recombinant human PDE1A to IC50 for N-terminal GST-tagged full length recombinant human PDE5A1 catalytic domain
[30] = Cmax in Wistar rat at 15 mg/kg, po; assay type: ADME, organism-based; design: dose 15 mg/kg, route oral; settings: in vivo
[31] = target: cGMP-specific 3',5'-cyclic phosphodiesterase (Homo sapiens, UniProt O76074); experiment: Inhibition of N-terminal GST-tagged full length recombinant human PDE5A1 catalytic domain expressed in Baculovirus infected Sf9 insect cells using FAM-cGMP as substrate after 1 hr by fluorescence polarization assay
[32] = Clearance in Wistar rat at 2 mg/kg, iv; assay type: ADME, organism-based; settings: in vivo
[33] = test system: Rattus norvegicus; experiment: as §1; assay type: ADME, organism-based; design: dose 15 mg/kg, route oral, time infinity; settings: in vivo; how it was run: as §2
[34] = target: cGMP-inhibited 3',5'-cyclic phosphodiesterase 3B (Homo sapiens) (UniProt Q13370); experiment: Inhibition of N-terminal GST-tagged recombinant human PDE3B (592 end residues) expressed in Baculovirus infected Sf9 insect cells at 8 uM using FAM-cAMP as substrate after 1 hr by fluorescence polarization assay relative to control
[35] = target: cGMP-dependent 3',5'-cyclic phosphodiesterase (Homo sapiens) (UniProt O00408); experiment: Inhibition of N-terminal FLAG-tagged human PDE2A1 (2 to 941 residues) expressed in Baculovirus infected Sf9 insect cells at 8 uM using FAM-cAMP as substrate after 1 hr by fluorescence polarization assay relative to control
[36] = target: Dual specificity calcium/calmodulin-dependent 3',5'-cyclic nucleotide phosphodiesterase 1A (Homo sapiens) (UniProt P54750); experiment: Inhibition of N-terminal GST-tagged full length recombinant human PDE1A expressed in Baculovirus infected Sf9 insect cells at 8 uM using FAM-cAMP as substrate after 1 hr by fluorescence polarization assay relative to control
[37] = target: 3',5'-cyclic-AMP phosphodiesterase 4A (Homo sapiens) (UniProt P27815); experiment: Inhibition of N-terminal GST-tagged full length recombinant human PDE4A1A expressed in Baculovirus infected Sf9 insect cells at 1.5 uM using FAM-cAMP as substrate after 1 hr by fluorescence polarization assay relative to control
[38] = target: cGMP-dependent 3',5'-cyclic phosphodiesterase (Homo sapiens) (UniProt O00408); experiment: Inhibition of N-terminal FLAG-tagged human PDE2A1 (2 to 941 residues) expressed in Baculovirus infected Sf9 insect cells at 250 uM using FAM-cAMP as substrate after 1 hr by fluorescence polarization assay relative to control

| SMILES | Ratio IC50 [1] | Vd [2] [L/kg] | Ratio IC50 [4] | Tmax [5] [min] | AUC(0-t) at 24 h [6] [ng·h/mL] | MRT [8] [h] | MRT [10] [h] | IC50 [11] [nM] | AUC(0-t) at 24 h [12] [ng·h/mL] | Vdss [13] [L/kg] | Tmax [15] [h] | AUC(0-inf) [17] [ng·h/mL] | Ratio IC50 [18] | IC50 [19] [nM] | Activity [21] [%] | Ratio IC50 [22] | ED50 [23] [mg/kg] | half-life [24] [h] | Cmax [25] [ng/mL] | half-life [26] [h] | further results |
| --- | --- | --- | --- | --- | --- | --- | --- | --- | --- | --- | --- | --- | --- | --- | --- | --- | --- | --- | --- | --- | --- |
| CCc1ccc([C@@H]2c3[nH]c4ccccc4c(=O)c3CN2c2ncc(-c3ccccn3)cn2)o1 | > 10000 | 124 | 3.9 | 6 | 67.9 | 3.1 | 9.4 | 5.1 | 312 | 420.9 | 1.3 | 69.3 | > 2500 | 1.5 | >90 | > 10000 | 0.0242 | 7.8 | 89.2 | 2.9 | AUC(0-inf) [3]: 344 ng·h/mL; CL/F [7]: 550 mL/min/kg; inhibition [9]: 6%; inhibition [14]: 18%; inhibition [16]: 9.5%; inhibition [20]: 49%; bioavailability [27]: 66.3%; Ratio IC50 [28]: 13.1; Ratio IC50 [29]: > 10000; Cmax [30]: 46.9 ng/mL; IC50 [31]: 0.39 nM; clearance [32]: 533 mL/min/kg |
| CCc1ccc([C@@H]2c3[nH]c4ccccc4c(=O)c3CN2c2ncc(-c3ccccn3)cn2)s1 | > 10000 | 72.7 | 2.5 | 6 | 121 | 2.9 | 6.7 | 2.7 | 225 | 181.3 | 2.8 | 125 | > 2500 | 1.2 | >90 | > 10000 | 0.0217 | 4.3 | 308 | 1.9 | AUC [33]: 231.9 ng·h/mL; inhibition [34]: 7%; inhibition [35]: 39%; inhibition [36]: 9.5%; bioavailability [27]: 24.7%; Ratio IC50 [28]: 5.2; inhibition [37]: 10%; Ratio IC50 [29]: > 10000; Cmax [30]: 27.5 ng/mL; IC50 [31]: 0.52 nM; inhibition [38]: 81%; clearance [32]: 287 mL/min/kg |
